The source of these data is ChEMBL document CHEMBL4145584, “Non-geminal Aliphatic Dihalogenation Pattern in Dichlorinated Diaporthins from Hamigera fusca NRRL 35721” (2018).

Holding throughout (assay type): functional
A short description of experiment [1]: Cytotoxicity against human CCD25sk cells after 72 hrs by MTT assay. The method, boiled down:
(§1)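 Human cell panel of fibroblasts (CCD25sk), neuroblastoma (SHSY5), pancreatic carcinoma (MiaPaca-2), breast adenocarcinoma (MCF-7), hepatocellular carcinoma (HepG2), melanoma (A2058) and lung carcinoma (A549), tested by colorimetric MTT viability read-out. Doxorubicin served as positive control, and results were expressed as CC50.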

In the next experiment the test system is SH-SY5Y. Briefly: Cytotoxicity against human SH-SY5Y cells after 72 hrs by MTT assay. The method, boiled down: as §1
In general terms: Formazan colour is commonly taken as a measure of viable cells.

For another experiment, the system named is HeLa. Briefly: Cytotoxicity against human HeLa cells.
For another experiment, the system named is HepG2. Briefly: Cytotoxicity against human HepG2 cells after 72 hrs by MTT assay. To be noted: HepG2, 72 h. Put shortly: as §1
A further experiment relates to MIA PaCa-2. Briefly: Cytotoxicity against human MIAPaCa2 cells after 72 hrs by MTT assay. The conditions noted are these: MIA PaCa-2, 72 h. Put shortly: as §1
The next experiment deals with MCF7. Briefly: Cytotoxicity against human MCF7 cells after 72 hrs by MTT assay. The conditions noted are these: MCF7, 72 h. Put shortly: as §1
A further experiment has as its system A2058. Briefly: Cytotoxicity against human A2058 cells after 72 hrs by MTT assay. The conditions noted are these: A2058, 72 h. Put shortly: as §1
In the next experiment the test system is A549. Briefly: Cytotoxicity against human A549 cells after 72 hrs by MTT assay. The conditions noted are these: A549, 72 h. Put shortly: as §1

The CC50 is the concentration that lowers cell viability or growth by half. Low values mean harm at low concentration, high ones better tolerance by the cells. As for `COc1cc(OC)c2c(=O)oc(C[C@@H](O)C(Cl)Cl)cc2c1`, the CC50 in experiment [1] is 27 µM; in the experiment on SH-SY5Y, 19.4 µM.
In turn, `COc1cc(O)c2c(=O)oc(C[C@@H](O)C(Cl)Cl)cc2c1` registered a CC50 in the experiment with HeLa of 28 µM.
Take `COc1cc(OC)c2c(=O)oc([C@@H](Cl)[C@@H](O)CCl)cc2c1` (relative stereo): the CC50 with SH-SY5Y was determined as 36.2 µM.
Same read-out and setting: under `COc1cc(OC)c2c(=O)oc([C@H](Cl)[C@@H](O)CCl)cc2c1` (relative stereo) stands 39.2 µM.
As to `COc1cccc2c1C(=O)c1c(O)c3c(c(O)c1C2=O)C[C@@](O)(C(=O)CO)C[C@@H]3O[C@H]1C[C@H](N)[C@H](O)[C@H](C)O1` [DOXORUBICIN], the CC50 in experiment [1] amounted to 0.85 µM; in the experiment on HepG2 it was 1.95 µM; in the experiment with SH-SY5Y it was 0.7 µM; with MIA PaCa-2, 2.97 µM; in the experiment with MCF7, 7 µM; with A2058, 1.79 µM. In the experiment with A549, the midpoint of cytotoxicity, the CC50, lay at 10.5 µM.
